Assay results: ChEMBL document CHEMBL3351899, “Novologues containing a benzamide side chain manifest anti-proliferative activity against two breast cancer cell lines” (Bioorg Med Chem Lett, 2014)
The source made the active and inactive calls. The calls are words filed in the database; no cut-off is given here.

How the values were obtained:
[1] = Antiproliferative activity against human SKBR3 cells; type: functional, cell-based, SK-BR-3; details: for EC50: Homo sapiens, SK-BR-3
How it was run: (§1)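 Cell-based antiproliferation assay in SKBr3 (ER-negative, HER2-overexpressing) and MCF-7 (ER-positive) breast cancer cells. Values are mean ± standard deviation from at least two separate experiments, each run in triplicate.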

[2] = system: MCF7; assay: Antiproliferative activity against human MCF7 cells; type: functional; how it was run: as §1
[3] = target: Heat shock protein HSP 90-beta (Homo sapiens) (UniProt P08238); assay: Inhibition of HSP90-mediated Her2 degradation in human MCF7 cell lysate after 24 hrs by Western blot analysis; type: cell-based
Sequence of Heat shock protein HSP 90-beta (Homo sapiens) (P08238 whole entry): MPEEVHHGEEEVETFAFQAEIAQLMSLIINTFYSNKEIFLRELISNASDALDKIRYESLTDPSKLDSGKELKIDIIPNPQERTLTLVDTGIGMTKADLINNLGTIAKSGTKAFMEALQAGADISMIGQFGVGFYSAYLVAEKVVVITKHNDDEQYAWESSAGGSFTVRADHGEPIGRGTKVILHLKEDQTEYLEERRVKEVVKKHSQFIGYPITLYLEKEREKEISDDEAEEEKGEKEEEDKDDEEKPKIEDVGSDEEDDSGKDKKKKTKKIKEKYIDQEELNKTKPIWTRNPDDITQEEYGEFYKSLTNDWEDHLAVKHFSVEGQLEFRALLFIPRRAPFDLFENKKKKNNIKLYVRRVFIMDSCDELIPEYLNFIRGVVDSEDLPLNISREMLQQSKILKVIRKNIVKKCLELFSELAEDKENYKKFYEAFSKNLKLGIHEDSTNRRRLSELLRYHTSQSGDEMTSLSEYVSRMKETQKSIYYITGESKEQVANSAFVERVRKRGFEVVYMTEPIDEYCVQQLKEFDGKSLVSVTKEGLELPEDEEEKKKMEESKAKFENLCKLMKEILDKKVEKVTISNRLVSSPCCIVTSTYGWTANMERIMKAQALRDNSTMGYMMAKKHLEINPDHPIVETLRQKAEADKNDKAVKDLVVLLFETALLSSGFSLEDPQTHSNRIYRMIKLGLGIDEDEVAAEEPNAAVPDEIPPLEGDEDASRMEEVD
How it was run: (§2)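 MCF7 cells grown to confluence, seeded at 0.4 x 10^6 cells/well, incubated 24 h, then treated 24 h with varying compound concentrations (0.25% DMSO final) or DMSO vehicle; geldanamycin 0.5 µM as positive control. Cells lysed with protease/phosphatase inhibitors and clarified at 14,000g, 15 min, 4 °C. 5 µg protein run on reducing 10% gels, PVDF transfer, immunoblot with HRP secondary and chemiluminescent detection; actin as loading control.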

[4] = target: Heat shock protein HSP 90-beta (Homo sapiens) (UniProt P08238); assay: Inhibition of HSP90-mediated Raf-1 degradation in human MCF7 cell lysate after 24 hrs by Western blot analysis; type: cell-based; how it was run: as §2
[5] = target: Heat shock protein HSP 90-beta (Homo sapiens) (UniProt P08238); assay: Inhibition of HSP90-mediated p-Akt degradation in human MCF7 cell lysate after 24 hrs by Western blot analysis; type: cell-based; how it was run: as §2
[6] = system: MCF7; assay: Effect on HSP90 level in human MCF7 cell lysate at 1 to 25 uM after 24 hrs by Western blot analysis; type: functional, cell-based; how it was run: as §2

| Structure (SMILES) | Activity [1] [µM] | Activity [2] [µM] | other results |
| --- | --- | --- | --- |
| COc1ccc(C(=O)NCCc2ccc(O[C@@H]3OC(C)(C)[C@H](OC)[C@@H](O)[C@H]3O)cc2-c2cccc(C(F)(F)F)c2)cc1 | 14.02 | 12.1 |  |
| COc1cccc(-c2cc(C(=O)NCCc3ccc(OC4CCN(C)CC4)cc3-c3cccc(F)c3)ccc2OC)c1 | 2.82 | 3.19 |  |
| CO[C@@H]1[C@@H](O)[C@@H](O)[C@H](Oc2ccc(CCNC(=O)c3ccccc3)c(-c3cccc(C(F)(F)F)c3)c2)OC1(C)C | 41.9 | 44.44 |  |
| CN1CCC(Oc2ccc(CCNC(=O)c3ccc(C(C)(C)C)cc3)c(-c3cccc(C(F)(F)F)c3)c2)CC1 | 1.16 | 1.48 |  |
| COc1cccc(-c2cc(OC3CCN(C)CC3)ccc2CCNC(=O)c2ccc(OC)c(-c3cccc(OC)c3)c2)c1 | 11.54 | 12.36 |  |
| CO[C@@H]1[C@@H](O)[C@@H](O)[C@H](Oc2ccc(CCNC(C)=O)c(-c3cccc(C(F)(F)F)c3)c2)OC1(C)C |  | >500 | EC50 [1]: > 500000 nM |
| CO[C@@H]1[C@@H](O)[C@@H](O)[C@H](Oc2ccc(CCNC(=O)c3ccc(C(C)(C)C)cc3)c(-c3cccc(C(F)(F)F)c3)c2)OC1(C)C | 21.78 | 23.69 |  |
| CO[C@@H]1[C@@H](O)[C@@H](O)[C@H](Oc2ccc3cc(NC(C)=O)c(=O)oc3c2C)OC1(C)C |  |  | EC50 [1]: 10 nM |
| CN1CCC(Oc2ccc(CCNC(=O)c3ccccc3)c(-c3cccc(C(F)(F)F)c3)c2)CC1 | 13.22 | 15.07 |  |
| CO[C@@H]1[C@@H](O)[C@@H](O)[C@H](Oc2ccc(CCNC(=O)c3ccc(Cl)cc3)c(-c3cccc(C(F)(F)F)c3)c2)OC1(C)C | 14.48 | 11.69 |  |
| COc1cccc(-c2cc(C(=O)NCCc3ccc(OC4CCN(C)CC4)cc3-c3ccccc3)ccc2OC)c1 | 6.77 | 8.12 |  |
| COc1cccc(-c2cc(C(=O)NCCc3ccc(OC4CCN(C)CC4)cc3-c3cccc(Cl)c3)ccc2OC)c1 | 5.63 | 6.87 |  |
| CN1CCC(Oc2ccc(CCNC(=O)c3ccc(Cl)cc3)c(-c3cccc(C(F)(F)F)c3)c2)CC1 | 1.87 | 2.11 |  |
| COc1cccc(-c2cc(C(=O)NCCc3ccc(O[C@@H]4OC(C)(C)[C@H](OC)[C@@H](O)[C@H]4O)cc3-c3cccc(C(F)(F)F)c3)ccc2OC)c1 | 13.98 | 18.4 |  |
| COc1ccc(C(=O)NCCc2ccc(OC3CCN(C)CC3)cc2-c2cccc(C(F)(F)F)c2)cc1 | 2.71 | 4.82 |  |
| COc1cccc(-c2cc(C(=O)NCCc3ccc(OC4CCN(C)CC4)cc3-c3cccc(C(F)(F)F)c3)ccc2OC)c1 | 1.52 | 1.62 | inhibition [3]: Dose-dependent effect; inhibition [4]: Dose-dependent effect; inhibition [5]: Dose-dependent effect; Activity [6]: Active |
